Experimental data from ChEMBL document CHEMBL1154626, “Novel, potent, and selective quinoxaline-based 5-HT(3) receptor ligands. 1. Further structure-activity relationships and pharmacological characterization” (J Med Chem, 2009).
Active and inactive are the calls of the source. The rule behind the calls is not given here.

What was measured:
Rattus norvegicus [1] = test: Antagonist activity at 5HT3 receptor in iv dosed Sprague-Dawley rat assessed as inhibition of 1-phenylbiguanide-induced bradycardia administered 5 mins before 1-phenylbiguanide challenge measured after 5 to 30 mins post-treatment by von Bezold-Jarisch reflex test; type: functional
Summary of the method: (§1)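 Urethane-anesthetized rats, compound given iv. Agonism was scored as the compound itself evoking the von Bezold-Jarisch reflex (bradycardia). Antagonism was tested by giving the compound iv 5, 15 or 30 min before phenylbiguanide (PBG) and scoring the reduction of PBG-evoked bradycardia. ED50 is the dose giving half of the maximal bradycardia evoked by the same compound.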

[2] = target: T1, 5-hydroxytryptamine receptor 3A (Rattus norvegicus, UniProt P35563); test: Displacement of [3H]LY278584 from 5HT3 receptor in rat cortical homogenate
T1 sequence (P35563 whole entry): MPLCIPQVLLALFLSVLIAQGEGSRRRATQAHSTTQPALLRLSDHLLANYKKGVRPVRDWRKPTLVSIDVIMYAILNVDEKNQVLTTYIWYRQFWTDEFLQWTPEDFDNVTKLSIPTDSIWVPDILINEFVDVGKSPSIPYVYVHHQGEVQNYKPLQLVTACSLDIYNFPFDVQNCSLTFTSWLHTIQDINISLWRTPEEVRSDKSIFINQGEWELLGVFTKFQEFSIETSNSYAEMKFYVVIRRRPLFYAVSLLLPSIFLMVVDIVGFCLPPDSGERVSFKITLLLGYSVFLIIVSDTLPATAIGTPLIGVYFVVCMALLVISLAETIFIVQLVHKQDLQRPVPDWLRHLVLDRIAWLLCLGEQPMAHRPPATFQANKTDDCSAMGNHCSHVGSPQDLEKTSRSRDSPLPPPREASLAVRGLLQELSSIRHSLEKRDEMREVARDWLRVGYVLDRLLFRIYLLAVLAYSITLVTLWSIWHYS
Summary of the method: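 Rat cortical homogenate, competition against [3H]LY278584 binding. Ki is the concentration giving half-maximal inhibition of binding, as the mean ± S.E.M. of three determinations.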

Rattus norvegicus [3] = test: Agonist activity at 5HT3 receptor in Sprague-Dawley rat assessed as induction of bradycardia at 10 ug/kg, iv measured after 5 to 30 mins post-treatment by von Bezold-Jarisch reflex test; type: functional; summary of the method: as §1
Rattus norvegicus [4] = test: Antagonist activity at 5HT3 receptor in Sprague-Dawley rat assessed as inhibition of 1-phenylbiguanide-induced bradycardia at 10 ug/kg, iv administered 5 mins before 1-phenylbiguanide challenge measured after 5 to 30 mins post-treatment by von Bezold-Jarisch reflex test; type: functional; design: scale not given: the % may be the effect or the level left; summary of the method: as §1
Rattus norvegicus [5] = test: Agonist activity at 5HT3 receptor in iv dosed Sprague-Dawley rat assessed as induction of bradycardia measured after 5 to 30 mins post-treatment by von Bezold-Jarisch reflex test; type: functional; summary of the method: as §1
[6] = target: T2, Adrenergic receptor alpha-1 (Rattus norvegicus, UniProt P15823+P23944+P43140); test: Displacement of [3H]prazosin from adrenergic alpha1 receptor in rat cortex
T2 sequence (P15823 whole entry): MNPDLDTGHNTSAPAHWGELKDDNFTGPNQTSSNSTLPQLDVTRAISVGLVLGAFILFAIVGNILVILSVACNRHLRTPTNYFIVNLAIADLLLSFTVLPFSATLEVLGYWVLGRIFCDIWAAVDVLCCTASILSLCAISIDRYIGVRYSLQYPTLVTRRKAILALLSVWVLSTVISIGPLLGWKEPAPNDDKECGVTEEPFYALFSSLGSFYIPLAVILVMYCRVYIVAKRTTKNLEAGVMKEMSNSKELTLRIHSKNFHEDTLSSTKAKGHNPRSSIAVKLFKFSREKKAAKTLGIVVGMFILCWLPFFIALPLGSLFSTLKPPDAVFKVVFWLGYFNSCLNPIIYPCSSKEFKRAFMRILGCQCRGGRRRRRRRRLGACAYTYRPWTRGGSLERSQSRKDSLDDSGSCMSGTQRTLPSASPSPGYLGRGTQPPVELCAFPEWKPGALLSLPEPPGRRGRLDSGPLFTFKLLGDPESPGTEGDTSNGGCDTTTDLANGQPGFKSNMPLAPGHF
T2 sequence (P23944 whole entry): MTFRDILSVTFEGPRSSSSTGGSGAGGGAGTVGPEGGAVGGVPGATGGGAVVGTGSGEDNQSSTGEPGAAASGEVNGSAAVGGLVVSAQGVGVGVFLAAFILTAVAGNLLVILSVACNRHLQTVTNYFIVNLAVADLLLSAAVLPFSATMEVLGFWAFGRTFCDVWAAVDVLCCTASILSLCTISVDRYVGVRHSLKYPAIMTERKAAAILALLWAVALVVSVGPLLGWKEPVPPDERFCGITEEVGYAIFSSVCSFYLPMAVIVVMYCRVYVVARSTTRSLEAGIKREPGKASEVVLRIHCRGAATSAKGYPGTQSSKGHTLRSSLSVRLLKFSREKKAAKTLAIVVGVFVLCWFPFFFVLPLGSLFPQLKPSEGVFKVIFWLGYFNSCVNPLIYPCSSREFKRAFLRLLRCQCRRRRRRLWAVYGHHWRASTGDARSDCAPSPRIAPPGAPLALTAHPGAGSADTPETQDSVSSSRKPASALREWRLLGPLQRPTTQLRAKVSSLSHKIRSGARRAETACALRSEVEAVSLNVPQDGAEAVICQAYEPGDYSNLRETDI
T2 sequence (P43140 whole entry): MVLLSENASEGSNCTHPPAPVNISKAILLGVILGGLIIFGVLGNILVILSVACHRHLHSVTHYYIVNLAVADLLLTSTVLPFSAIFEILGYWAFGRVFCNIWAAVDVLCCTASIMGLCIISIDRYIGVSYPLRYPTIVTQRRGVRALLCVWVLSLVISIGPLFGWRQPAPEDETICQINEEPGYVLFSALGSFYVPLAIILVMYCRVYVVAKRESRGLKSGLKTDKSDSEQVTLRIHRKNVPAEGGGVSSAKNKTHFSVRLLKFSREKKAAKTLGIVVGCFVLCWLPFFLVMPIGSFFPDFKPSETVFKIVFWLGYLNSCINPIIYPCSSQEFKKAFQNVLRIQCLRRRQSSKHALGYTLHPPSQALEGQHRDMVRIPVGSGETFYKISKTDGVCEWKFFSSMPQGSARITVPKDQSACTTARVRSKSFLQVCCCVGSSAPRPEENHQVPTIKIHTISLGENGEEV

Rattus norvegicus [7] = test: Agonist activity at 5HT3 receptor in Sprague-Dawley rat assessed as induction of bradycardia at 50 ug/kg, iv measured after 5 to 30 mins post-treatment by von Bezold-Jarisch reflex test; type: functional; summary of the method: as §1
Rattus norvegicus [8] = test: Antagonist activity at 5HT3 receptor in Sprague-Dawley rat assessed as inhibition of 1-phenylbiguanide-induced bradycardia at 50 ug/kg, iv administered 5 mins before 1-phenylbiguanide challenge measured after 5 to 30 mins post-treatment by von Bezold-Jarisch reflex test; type: functional; design: scale not given: the % may be the effect or the level left; summary of the method: as §1
[9] = target: T3, 5-hydroxytryptamine receptor 3A (Cavia porcellus, UniProt O70212); test: Antagonist activity at 5HT3 receptor in spontaneously beating guinea pig right atrium assessed as inhibition of serotonin-induced maximum response by noncompetitive binding assay; type: tissue-based, Cardiac atrium; settings: read-out: IC50
T3 sequence (O70212 whole entry): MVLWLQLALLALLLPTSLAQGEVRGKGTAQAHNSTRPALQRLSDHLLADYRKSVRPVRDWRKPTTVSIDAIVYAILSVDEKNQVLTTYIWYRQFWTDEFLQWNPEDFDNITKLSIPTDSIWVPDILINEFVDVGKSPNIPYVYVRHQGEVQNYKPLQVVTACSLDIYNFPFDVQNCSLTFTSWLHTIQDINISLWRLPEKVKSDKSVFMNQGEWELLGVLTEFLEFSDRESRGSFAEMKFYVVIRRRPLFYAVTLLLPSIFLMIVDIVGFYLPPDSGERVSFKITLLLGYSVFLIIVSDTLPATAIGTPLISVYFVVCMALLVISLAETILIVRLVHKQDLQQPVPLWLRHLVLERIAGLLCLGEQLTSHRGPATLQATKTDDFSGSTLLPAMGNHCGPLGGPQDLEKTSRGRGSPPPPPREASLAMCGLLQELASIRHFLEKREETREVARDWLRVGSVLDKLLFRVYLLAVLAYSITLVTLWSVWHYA
Summary of the method: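 Spontaneously beating guinea pig right atria, exposed 30 min to test compound at 10 μM, followed by cumulative 5-HT log concentration-response curves versus control. Mean ± SEM of five to seven observations.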

[10] = target: 5-hydroxytryptamine receptor 4 (Cavia porcellus, UniProt O70528); test: Displacement of [3H]GR-113808 from 5HT4 receptor in guinea pig striatum
Rattus norvegicus [11] = test: Antagonist activity at 5HT3 receptor in Sprague-Dawley rat assessed as inhibition of 1-phenylbiguanide-induced bradycardia at 100 ug/kg, iv administered 5 mins before 1-phenylbiguanide challenge measured after 5 to 30 mins post-treatment by von Bezold-Jarisch reflex test; type: functional; summary of the method: as §1
Rattus norvegicus [12] = test: Agonist activity at 5HT3 receptor in Sprague-Dawley rat assessed as induction of bradycardia at 100 ug/kg, iv measured after 5 to 30 mins post-treatment by von Bezold-Jarisch reflex test; type: functional; summary of the method: as §1

5-hydroxytryptamine receptor 4, sequence (O70528 whole entry): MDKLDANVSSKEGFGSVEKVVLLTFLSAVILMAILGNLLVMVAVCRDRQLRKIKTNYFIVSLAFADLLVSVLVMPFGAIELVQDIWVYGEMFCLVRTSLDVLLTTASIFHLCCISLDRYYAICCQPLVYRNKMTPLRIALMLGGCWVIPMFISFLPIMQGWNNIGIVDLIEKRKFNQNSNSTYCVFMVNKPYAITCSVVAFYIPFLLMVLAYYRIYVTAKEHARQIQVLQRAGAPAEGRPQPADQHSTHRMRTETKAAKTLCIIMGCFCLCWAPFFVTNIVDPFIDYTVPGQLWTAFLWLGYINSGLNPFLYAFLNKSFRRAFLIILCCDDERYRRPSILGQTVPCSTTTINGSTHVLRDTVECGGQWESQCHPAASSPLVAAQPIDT

Structure (SMILES)	Ki ([2]; read-out: Ki) [nM]	Activity (Rattus norvegicus [3])	ID50 (Rattus norvegicus [1]) [µg/kg]	Activity (Rattus norvegicus [4])	ED50 (Rattus norvegicus [5]) [mg/kg]	also measured
CN1CCN(c2nc3cc(F)ccc3n3cccc23)CC1	0.81	–	600	–	–	–
Cc1cccc2nc(N3CCN(Cc4c[nH]cn4)CC3)c3cccn3c12	–	inactive	3.5	60%	0.037	Ki [6]: > 10 µM
Oc1ccc2c(c1)nc(N1CCN(Cc3c[nH]cn3)CC1)c1cccn12	2.25	45%	6.5	62%	0.028	Activity (Rattus norvegicus [7]): 50%; Activity (Rattus norvegicus [8]): 90%; IC50 [9]: 2630 nM
Cc1cccc2nc(N3CCN(C)CC3)c3cccn3c12	0.79	–	–	–	–	–
Cc1cccc2nc(N3CCN(Cc4ccccc4)CC3)c3cccn3c12	–	–	–	–	–	Ki [2]: 8.8 nM
c1ccc2nc(N3CCNCC3)ccc2c1 [QUIPAZINE]	–	–	–	–	–	Ki [10]: > 10 µM

Second part, led by results:

Ki ([2]; read-out: Ki) [nM]	Activity (Rattus norvegicus [3])	Structure (SMILES)	ID50 (Rattus norvegicus [1]) [µg/kg]	Activity (Rattus norvegicus [4])	ED50 (Rattus norvegicus [5]) [mg/kg]	also measured
330	–	Fc1ccc2c(c1)nc(N1CCN(CCc3cnc[nH]3)CC1)c1cccn12	–	–	–	–
44.3	inactive	NNC(=O)CN1CCN(c2nc3cc(F)ccc3n3cccc23)CC1	–	inactive	0.057	Activity (Rattus norvegicus [8]): inactive; Activity (Rattus norvegicus [11]): inactive; Activity (Rattus norvegicus [12]): 80%
